Data taken from ChEMBL document CHEMBL1123266, “Antibacterial activity of phosphono dipeptides related to alafosfalin” (J Med Chem, 1986).
≈ marks a conversion by molar mass, not a printed value.

How the values were obtained:
Bacillus subtilis [1] = assay: Compound was evaluated for its minimum inhibitory concentration (MIC) to control the growth of Bacillus subtilis strain PCM 1949.; format: functional
Procedure, shortened: (§1)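 Doubling dilutions of compound were made in a defined liquid peptide medium free of peptide-mimetic antagonists, final 0.065–512 μg/mL. The inoculum was an overnight 37 °C culture diluted to about 4 × 10^6 cfu/mL, incubated overnight at 37 °C. Non-turbid samples were subcultured (0.1 mL) onto solid peptide-medium agar and incubated overnight at 37 °C to assign MIC.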

Serratia marcescens [2] = assay: Concentration (IC50) to inhibit the growth of Serratia marcescens.; format: functional, organism-based
Procedure, shortened: (§2)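 Broth dilution in a defined liquid peptide medium lacking antagonists of small peptide mimetics. Inocula were overnight cultures grown in this medium at 37 °C and diluted to about 4 × 10^6 cfu/mL. Compound was tested as a doubling dilution series, final 0.065–512 μg/mL, incubated overnight at 37 °C. Turbidity was read, and IC50 is the concentration reducing 24-h growth to 50% of control.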

Klebsiella aerogenes [3] = assay: Concentration (IC50) to inhibit the growth of Klebsiella aerogenes.; format: functional, organism-based; procedure, shortened: as §2
Escherichia coli [4] = assay: Concentration (IC50) to inhibit the growth of Escherichia coli.; format: functional, organism-based; procedure, shortened: as §2
Enterococcus faecalis [5] = assay: Concentration (IC50) to inhibit the growth of Streptococcus faecalis.; format: functional, organism-based; procedure, shortened: as §2
Escherichia coli [6] = assay: Minimum inhibitory concentration (MIC) to control the growth of Escherichia coli strain PCM 2057; format: functional; procedure, shortened: as §1
Staphylococcus aureus [7] = assay: Compound was evaluated for its minimum inhibitory concentration (MIC) to control the growth of Staphylococcus aureus strain PCM 2054.; format: functional; procedure, shortened: as §1
Enterococcus faecalis [8] = assay: Minimum inhibitory concentration (MIC) to control the growth of Streptococcus faecalis strain PCM 896; format: functional; procedure, shortened: as §1
Serratia marcescens [9] = assay: Compound was evaluated for its minimum inhibitory concentration (MIC) to control the growth of Serratia marcescens strain PCM 549.; format: functional; procedure, shortened: as §1
Staphylococcus aureus [10] = assay: Compound was evaluated for its concentration (IC50) to inhibit the growth of Staphylococcus aureus.; format: functional, organism-based; procedure, shortened: as §2
Klebsiella aerogenes [11] = assay: Minimum inhibitory concentration (MIC) to control the growth of Klebsiella aerogenes strain PCM 2063; format: functional; procedure, shortened: as §1
Bacillus subtilis [12] = assay: Concentration (IC50) to inhibit the growth of Bacillus subtilis; format: functional, organism-based; procedure, shortened: as §2
Staphylococcus aureus [13] = assay: Concentration (IC50) to inhibit the growth of Staphylococcus aureus.; format: functional, organism-based; procedure, shortened: as §2
Bacillus subtilis [14] = assay: Minimum inhibitory concentration (MIC) to control the growth of Bacillus subtilis strain PCM 1949.; format: functional; procedure, shortened: as §1
Staphylococcus aureus [15] = assay: Minimum inhibitory concentration (MIC) to control the growth of Staphylococcus aureus strain PCM 2054.; format: functional; procedure, shortened: as §1
Serratia marcescens [16] = assay: Minimum inhibitory concentration (MIC) to control the growth of Serratia marcescens strain PCM 549.; format: functional; procedure, shortened: as §1
Escherichia coli [17] = assay: Compound was evaluated for its minimum inhibitory concentration (MIC) to control the growth of Escherichia coli strain PCM 2057.; format: functional; procedure, shortened: as §1

Row | SMILES | MIC (Bacillus subtilis [1]) [mg/L] | IC50 (Serratia marcescens [2]) [mg/L] | IC50 (Klebsiella aerogenes [3]) [mg/L] | IC50 (Escherichia coli [4]) [mg/L] | IC50 (Enterococcus faecalis [5]) [mg/L] | MIC (Escherichia coli [6]) [mg/L] | MIC (Staphylococcus aureus [7]) [mg/L] | MIC (Enterococcus faecalis [8]) [mg/L] | MIC (Serratia marcescens [9]) [mg/L] | IC50 (Staphylococcus aureus [10]) [mg/L] | MIC (Klebsiella aerogenes [11]) [mg/L] | IC50 (Bacillus subtilis [12]) [mg/L] | IC50 (Staphylococcus aureus [13]) [mg/L] | MIC (Bacillus subtilis [14]) [mg/L] | MIC (Staphylococcus aureus [15]) [mg/L] | MIC (Serratia marcescens [16]) [mg/L] | MIC (Escherichia coli [17]) [mg/L]
1 | CC(N)C(=O)NC(Cc1ccccc1)P(=O)(O)O (centres undefined) | > 512 | 14 (≈ 51.4 µM) | > 512 | > 512 | > 512 | > 512 | > 512 | > 512 | > 512 | 333 (≈ 1220 µM) | > 512 | 6.8 (≈ 25 µM) |  |  |  |  | 
2 | CC(C)CC(N)C(=O)NC(C1CC1)P(=O)(O)O (centres undefined) |  | > 512 | > 512 | > 512 | > 512 | > 512 |  | > 512 | > 512 |  | > 512 | > 512 | 83 (≈ 314 µM) | > 512 | 128 (≈ 484 µM) |  | 
3 | COc1ccc(CC(NC(=O)C(N)CC(C)C)P(=O)(O)O)cc1OC (centres undefined) |  | > 512 | > 512 | > 512 | > 512 | > 512 |  | > 512 |  |  | > 512 | > 512 | > 512 | > 512 | > 512 | > 512 | 
4 | CC(N)C(=O)NC(C1CC1)P(=O)(O)O (centres undefined) |  | > 512 | > 512 | > 512 | > 512 | > 512 |  | > 512 |  |  | > 512 | > 512 | > 512 | > 512 | > 512 | > 512 | 
5 | CC(=O)OCC(NC(=O)C(C)N)P(=O)(O)O (centres undefined) |  | > 512 | 96 (≈ 378 µM) | > 512 | 512 (≈ 2010 µM) | > 512 |  | > 512 |  |  | > 512 | > 512 | 0.065 (≈ 0.256 µM) | > 512 | > 512 | > 512 | 
6 | CC(N)C(=O)NC(C)P(=O)(O)O (centres undefined) |  | 0.6 (≈ 3.06 µM) | 64 (≈ 326 µM) | 0.22 (≈ 1.12 µM) | 30 (≈ 153 µM) |  |  | > 512 |  |  | > 512 | 512 (≈ 2610 µM) | 58 (≈ 296 µM) | > 512 | > 512 | 64 (≈ 326 µM) | 8 (≈ 40.8 µM)
7 | CC(C)CC(N)C(=O)NC(C(C)(C)C)P(=O)(O)O (centres undefined) |  | > 512 | > 512 | > 512 | > 512 | > 512 |  | > 512 |  |  | > 512 | > 512 | > 512 | > 512 | > 512 | > 512 | 
8 | CC(C)CC(N)C(=O)NC(CC(C)C)P(=O)(O)O (centres undefined) |  | 64 (≈ 228 µM) | > 512 | 307 (≈ 1100 µM) | > 512 | > 512 |  | > 512 |  |  | > 512 | 32 (≈ 114 µM) | 104 (≈ 371 µM) | > 512 | 512 (≈ 1830 µM) | > 512 | 
9 | CC(C)CC(NC(=O)C(C)N)P(=O)(O)O (centres undefined) |  | > 512 | > 512 | > 512 | 90 (≈ 378 µM) | > 512 |  | > 512 |  |  | > 512 | 153 (≈ 642 µM) | 48 (≈ 201 µM) | > 512 | 256 (≈ 1070 µM) | > 512 | 
10 | CC(=O)OCC(NC(=O)C(N)CC(C)C)P(=O)(O)O (centres undefined) |  | > 512 | > 512 | > 512 | 0.065 (≈ 0.219 µM) | > 512 |  | > 512 |  |  | > 512 | 1.4 (≈ 4.73 µM) | > 512 | > 512 | > 512 | > 512 | 
11 | CC(N)C(=O)NC1(P(=O)(O)O)CCCCC1 (centres undefined) |  | > 512 | > 512 | > 512 | > 512 | > 512 |  | > 512 |  |  | > 512 | > 512 | > 512 | > 512 | > 512 | > 512 | 
12 | CC(C)CC(N)C(=O)NC(C1CCCC1)P(=O)(O)O (centres undefined) |  | 64 (≈ 219 µM) | > 512 | > 512 | > 512 | > 512 |  | > 512 |  |  | > 512 | 435 (≈ 1490 µM) | 6 (≈ 20.5 µM) | > 512 | > 512 | 128 (≈ 438 µM) | 
13 | CC(C)CC(N)C(=O)NC(CCC(=O)O)P(=O)(O)O (centres undefined) |  | 16 (≈ 54 µM) | 22 (≈ 74.3 µM) | 18 (≈ 60.8 µM) | 32 (≈ 108 µM) | 128 (≈ 432 µM) |  | > 512 |  |  | 128 (≈ 432 µM) | 14 (≈ 47.3 µM) | 128 (≈ 432 µM) | 128 (≈ 432 µM) | > 512 | > 512 | 
14 | CC(C)CC(N)C(=O)NC(Cc1ccccc1)P(=O)(O)O (centres undefined) |  | > 512 | > 512 | > 512 | > 512 | > 512 |  | > 512 |  |  | > 512 | 0.065 (≈ 0.207 µM) | 0.6 (≈ 1.91 µM) | > 512 | > 512 | > 512 | 
15 | CC(N)C(=O)NC(CCC(=O)O)P(=O)(O)O (centres undefined) |  | 0.065 (≈ 0.256 µM) | 4.8 (≈ 18.9 µM) | 5.6 (≈ 22 µM) | 32 (≈ 126 µM) | 64 (≈ 252 µM) |  | > 512 |  |  | 128 (≈ 504 µM) | 14 (≈ 55.1 µM) | 1.8 (≈ 7.08 µM) | 16 (≈ 62.9 µM) | 256 (≈ 1010 µM) | > 512 | 
16 | CC(C)CC(N)C(=O)NC(C12CC3CC(CC(C3)C1)C2)P(=O)(O)O (centres undefined) |  | > 512 | > 512 | > 512 | > 512 | > 512 |  | > 512 |  |  | > 512 | > 512 | > 512 | > 512 | > 512 | > 512 | 
17 | CC(C)CC(N)C(=O)NC(C)(C)P(=O)(O)O (centres undefined) |  | 384 (≈ 1520 µM) | 4.4 (≈ 17.4 µM) | 35 (≈ 139 µM) | 4.4 (≈ 17.4 µM) | 64 (≈ 254 µM) |  | 8 (≈ 31.7 µM) |  |  | 256 (≈ 1010 µM) | 45 (≈ 178 µM) | 48 (≈ 190 µM) | 256 (≈ 1010 µM) | 256 (≈ 1010 µM) | > 512 | 
